The target of test [1] is T1, 5-hydroxytryptamine receptor 1B (Rattus norvegicus, UniProt P28564). Kind of test: Binding affinity determined in radioreceptor binding assay by using [3H]5-HT radioligand against 5-hydroxytryptamine 1B receptor. The method, boiled down:
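Rat cortical tissue labelled with [3H]serotonin. The incubation medium included 8-OH-DPAT at 100 nM final. Run in duplicate, with one to five concentration–response curves per compound.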

The target of test [2] is T2, Serotonin 2 (5-HT2) receptor (Rattus norvegicus, UniProt P30994+P08909+P14842). Kind of test: Binding affinity in radioreceptor binding assay by using [3H]5-HT radioligand against 5-hydroxytryptamine 2 receptor. It is filed as protein assay.
Test [3] deals with T3, Adrenergic receptor alpha-1 (Rattus norvegicus, UniProt P15823+P23944+P43140).
T3 sequence (P15823 whole entry): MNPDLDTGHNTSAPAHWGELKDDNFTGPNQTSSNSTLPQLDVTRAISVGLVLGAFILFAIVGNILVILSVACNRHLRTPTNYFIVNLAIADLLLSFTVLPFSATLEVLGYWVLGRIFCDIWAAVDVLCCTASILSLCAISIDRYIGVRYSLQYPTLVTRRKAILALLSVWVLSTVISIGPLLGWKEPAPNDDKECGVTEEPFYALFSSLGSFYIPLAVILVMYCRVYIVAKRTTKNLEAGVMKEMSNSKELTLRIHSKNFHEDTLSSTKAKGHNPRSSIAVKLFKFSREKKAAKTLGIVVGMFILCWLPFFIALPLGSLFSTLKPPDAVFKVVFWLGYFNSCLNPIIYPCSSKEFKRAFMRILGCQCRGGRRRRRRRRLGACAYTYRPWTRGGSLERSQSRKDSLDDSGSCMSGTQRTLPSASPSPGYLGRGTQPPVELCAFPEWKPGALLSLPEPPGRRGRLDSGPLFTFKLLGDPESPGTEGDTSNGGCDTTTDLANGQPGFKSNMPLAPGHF
T3 sequence (P23944 whole entry): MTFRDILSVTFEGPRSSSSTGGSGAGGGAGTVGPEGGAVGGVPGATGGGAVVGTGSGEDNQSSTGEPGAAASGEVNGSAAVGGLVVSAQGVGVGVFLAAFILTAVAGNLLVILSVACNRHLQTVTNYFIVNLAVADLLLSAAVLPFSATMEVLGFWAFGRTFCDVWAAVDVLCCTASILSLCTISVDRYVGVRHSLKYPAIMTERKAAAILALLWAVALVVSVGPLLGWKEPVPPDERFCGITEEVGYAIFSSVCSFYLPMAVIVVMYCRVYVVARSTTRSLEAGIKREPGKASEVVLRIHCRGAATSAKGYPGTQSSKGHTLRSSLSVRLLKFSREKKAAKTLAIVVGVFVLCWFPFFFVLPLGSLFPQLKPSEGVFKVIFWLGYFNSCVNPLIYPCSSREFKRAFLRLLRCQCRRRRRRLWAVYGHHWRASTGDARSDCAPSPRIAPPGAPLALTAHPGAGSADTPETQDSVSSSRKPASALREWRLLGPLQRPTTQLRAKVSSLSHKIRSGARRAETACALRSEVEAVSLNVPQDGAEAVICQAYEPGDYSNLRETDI
T3 sequence (P43140 whole entry): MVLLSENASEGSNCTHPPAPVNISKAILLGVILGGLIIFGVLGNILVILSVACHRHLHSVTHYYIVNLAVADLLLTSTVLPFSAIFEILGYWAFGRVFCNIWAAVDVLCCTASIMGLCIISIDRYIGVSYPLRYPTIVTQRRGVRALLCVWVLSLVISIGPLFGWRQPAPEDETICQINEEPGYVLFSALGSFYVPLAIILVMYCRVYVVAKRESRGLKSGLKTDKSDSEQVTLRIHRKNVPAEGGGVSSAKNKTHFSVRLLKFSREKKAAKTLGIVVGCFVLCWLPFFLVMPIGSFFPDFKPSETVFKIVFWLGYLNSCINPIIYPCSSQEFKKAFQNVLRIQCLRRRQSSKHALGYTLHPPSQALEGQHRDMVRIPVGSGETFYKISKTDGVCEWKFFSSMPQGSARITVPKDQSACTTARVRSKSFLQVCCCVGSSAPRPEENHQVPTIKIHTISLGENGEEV
As to the kind of experiment: Binding affinity against rat Alpha-1 adrenergic receptor. It is filed as protein assay.

In test [4] the test system is Rattus norvegicus. As to the kind of experiment: (§1) Effective dose in blocking conditioned avoidance responding (CAR) in the rat when administered intraperitoneally. The settings on record: ip. It is filed as functional. Summed up: (§2)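 Rats trained on a discrete-trial single-lever conditioned avoidance task, dosed ip and tested at the time of peak effect. Each dose was given to 6–12 rats. CAR reduction and loss of escape responding were recorded.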

Test [5] concerns the target T4, Serotonin 1 (5-HT1) receptor (Rattus norvegicus, UniProt P28564+P30940+P19327+P28565). As to the kind of experiment: Binding affinity in radioreceptor binding assay by using [3H]5-HT radioligand against 5-hydroxytryptamine 1 receptor. In kind it is protein assay.
Test [6] has as its target T5, D(1A) dopamine receptor (Rattus norvegicus, UniProt P18901). Kind of test: Binding affinity at rat Dopamine receptor D1 by [3H]SCH-23390 displacement. The method, boiled down:
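Rat striatal tissue suspended in 20 mM NaHepes without sucrose, at 250 volumes of the tissue weight. Labelled with [3H]SCH-23390 added as a 3 nM solution. Nonspecific binding set with unlabelled SCH-23390 added as a 30 μM solution. Incubated 20 min. Run in duplicate, with one to five concentration–response curves per compound.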

Test [7] concerns the target T6, D(2) dopamine receptor (Rattus norvegicus, UniProt P61169). As to the kind of experiment: Binding affinity against rat Dopamine receptor D2.
The target in test [8] is T7, 5-hydroxytryptamine receptor 1A (Rattus norvegicus, UniProt P19327).
T7 sequence (P19327 whole entry): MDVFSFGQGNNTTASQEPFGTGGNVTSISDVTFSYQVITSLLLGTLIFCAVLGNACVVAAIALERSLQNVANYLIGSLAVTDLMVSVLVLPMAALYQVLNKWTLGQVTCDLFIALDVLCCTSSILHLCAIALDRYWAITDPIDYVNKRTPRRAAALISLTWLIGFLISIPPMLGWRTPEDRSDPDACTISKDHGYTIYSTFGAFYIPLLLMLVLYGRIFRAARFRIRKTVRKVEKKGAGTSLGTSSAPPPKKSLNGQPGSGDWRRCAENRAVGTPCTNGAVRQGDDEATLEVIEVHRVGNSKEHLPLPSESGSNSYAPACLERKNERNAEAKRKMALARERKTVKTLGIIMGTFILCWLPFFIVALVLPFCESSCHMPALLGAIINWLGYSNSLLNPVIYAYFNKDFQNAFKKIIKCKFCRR

The target of test [9] is T4, Serotonin 1 (5-HT1) receptor. As to the kind of experiment: Binding affinity determined in radioreceptor binding assay by using [3H]5-HT radioligand against 5-hydroxytryptamine 1 receptor. In kind it is protein assay.
In test [10] the target is T1, 5-hydroxytryptamine receptor 1B. Kind of test: Binding affinity at rat 5-hydroxytryptamine 1B receptor by [3H]5-HT displacement.
The species named for test [11] is Rattus norvegicus. Kind of test: (§3) The percent loss of escape responding was determined for the estimated effective dose 50 values for CAR block. It is filed as functional. The method, boiled down: as §2
Test [12] has as its target T5, D(1A) dopamine receptor. As to the kind of experiment: Activity in radioreceptor binding assay by using […] against Dopamine receptor D1.
For test [13], the target named is T2, Serotonin 2 (5-HT2) receptor. Kind of test: Binding affinity at rat 5-hydroxytryptamine 2 receptor by [3H]ketanserin displacement. It is filed as protein assay.
For test [14], the target named is T5, D(1A) dopamine receptor. As to the kind of experiment: Binding affinity in radioreceptor binding assay by using [3H]5-HT radioligand against Dopamine receptor D1.
Test [15] addresses T1, 5-hydroxytryptamine receptor 1B. As to the kind of experiment: Binding affinity in radioreceptor binding assay by using [3H]5-HT radioligand against 5-hydroxytryptamine 1B receptor. The method, boiled down:
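Rat cortical membranes; [3H]serotonin as ligand, as in the 5-HT-1 assay, with 8-OH-DPAT added at 100 nM final to the incubation medium; assays run in duplicate; one to five concentration-response curves per compound.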

Test [16] has as its target T7, 5-hydroxytryptamine receptor 1A. As to the kind of experiment: Binding affinity in radioreceptor binding assay by using [3H]5-HT radioligand against 5-hydroxytryptamine 1A receptor.
Test [17] addresses T6, D(2) dopamine receptor. As to the kind of experiment: Binding affinity in radioreceptor binding assay by using [3H]5-HT radioligand against Dopamine receptor D2.
Test [18] is filed under the species Rattus norvegicus. The test is described as §3. It is filed as functional. This is another data set of the same source.
Test [19] concerns the target T5, D(1A) dopamine receptor.
Test [20] concerns Rattus norvegicus. The description is as §1. The settings on record: ip.
The target of test [21] is T6, D(2) dopamine receptor. As to the kind of experiment: Binding affinity determined in radioreceptor binding assay against dopamine receptor D2.
Test [22] deals with T2, Serotonin 2 (5-HT2) receptor. As to the kind of experiment: Binding affinity determined in radioreceptor binding assay by using [3H]ketanserin radioligand against 5-hydroxytryptamine 2 receptor. It is filed as protein assay.

pKi: −log10 of the molar value.

T6 sequence (P61169 whole entry): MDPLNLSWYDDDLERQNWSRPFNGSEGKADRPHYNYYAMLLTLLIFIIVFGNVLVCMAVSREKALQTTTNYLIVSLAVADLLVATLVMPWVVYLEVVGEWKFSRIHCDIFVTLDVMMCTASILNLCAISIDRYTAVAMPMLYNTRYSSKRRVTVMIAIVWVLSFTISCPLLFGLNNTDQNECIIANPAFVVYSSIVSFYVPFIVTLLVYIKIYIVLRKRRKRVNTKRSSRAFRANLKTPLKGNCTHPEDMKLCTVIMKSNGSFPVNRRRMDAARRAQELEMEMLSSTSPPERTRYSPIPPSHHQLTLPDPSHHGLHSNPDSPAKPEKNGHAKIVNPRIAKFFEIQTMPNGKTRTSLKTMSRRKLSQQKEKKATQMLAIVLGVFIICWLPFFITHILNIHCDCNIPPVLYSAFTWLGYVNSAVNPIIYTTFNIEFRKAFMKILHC
T1 sequence (P28564 whole entry): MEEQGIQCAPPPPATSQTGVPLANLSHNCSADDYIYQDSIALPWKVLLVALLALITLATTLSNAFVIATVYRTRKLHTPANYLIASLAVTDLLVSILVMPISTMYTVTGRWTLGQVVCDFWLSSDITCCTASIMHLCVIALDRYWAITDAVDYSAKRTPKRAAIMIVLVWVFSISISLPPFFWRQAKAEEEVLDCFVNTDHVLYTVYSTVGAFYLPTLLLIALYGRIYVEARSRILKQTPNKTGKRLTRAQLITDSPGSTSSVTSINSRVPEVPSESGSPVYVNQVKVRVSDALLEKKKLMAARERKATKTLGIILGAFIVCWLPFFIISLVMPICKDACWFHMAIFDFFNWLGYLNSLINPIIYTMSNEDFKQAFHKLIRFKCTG
T5 sequence (P18901 whole entry): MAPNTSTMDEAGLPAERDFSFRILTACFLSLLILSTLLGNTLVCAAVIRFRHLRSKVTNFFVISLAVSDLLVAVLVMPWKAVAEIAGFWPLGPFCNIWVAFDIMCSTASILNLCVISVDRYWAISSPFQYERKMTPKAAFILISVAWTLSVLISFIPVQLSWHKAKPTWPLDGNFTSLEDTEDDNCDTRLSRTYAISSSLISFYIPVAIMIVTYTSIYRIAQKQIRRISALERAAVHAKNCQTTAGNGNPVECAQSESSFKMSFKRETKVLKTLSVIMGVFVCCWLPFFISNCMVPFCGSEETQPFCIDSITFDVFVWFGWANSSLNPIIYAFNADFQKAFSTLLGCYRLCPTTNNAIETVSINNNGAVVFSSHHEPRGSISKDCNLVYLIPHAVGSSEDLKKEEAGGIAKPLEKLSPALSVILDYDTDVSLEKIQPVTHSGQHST

By pKi is commonly meant −log10 of the Ki, conventionally taken in molar units. A lower pKi goes with a large Ki. Usually Ki stands for a measure of affinity in units of concentration, obtained from inhibition or displacement. The ED50 is the dose that gives a 50% effect, or the effect in half of the subjects. Read a high ED50 as weaker potency. In the case of `Oc1ccccc1N1CCNCC1`, the negative-log Ki (pKi) is 7.13 in test [1], < 6.00 on D(1A) dopamine receptor [6], < 6.00 at D(2) dopamine receptor [7] and 7.45 in [8]. Moreover, the inhibition constant (Ki) is on record as > 1000 nM in test [2], 516 nM in test [3] and 117 nM in test [5]. Also, the median effective dose (ED50) in the test on Rattus norvegicus [4] stood at 26.2 mg/kg.

Take `CC(C)c1ccccc1N1CCNCC1`: the results for the inhibition constant Ki in [9], in test [3] and in test [13] were 23.4 nM, 168 nM and 190 nM, respectively. In addition, the ED50 in the test on Rattus norvegicus [4] worked out at 5.9 mg/kg. For the same compound, the pKi in test [10] is 8.40; on D(1A) dopamine receptor [12], < 6.00; at D(2) dopamine receptor [7] it was 6.95; in test [8] it was 7.90. In the test filed under Rattus norvegicus [11], the Loss is on record as 0.1%.

As to `FC(F)(F)c1cccc(N2CCNCC2)c1`, the pKi was < 6.00 on D(1A) dopamine receptor [14], 8.65 in test [15], 7.09 in test [16] and 6.28 at D(2) dopamine receptor [17]. The values for the Ki in [2] and in [3] were 31.1 nM and 337 nM, respectively. In addition, the ED50 in the test on Rattus norvegicus [4] is 2.6 mg/kg. In the test listed under Rattus norvegicus [18], the Loss is 0.6%.

On to `Clc1ccccc1N1CCNCC1`, for which the negative-log Ki (pKi) at D(1A) dopamine receptor [19] is < 6.00; in test [10], 7.93; on D(2) dopamine receptor [21], < 6.00; in test [8], 7.71. Further, in the test with Rattus norvegicus [20], the 50% effect level (ED50) was put at a dose of 10.2 mg/kg. The inhibitory constant (Ki) in test [13] is recorded as > 1000 nM. Moreover, the Loss in the test listed under Rattus norvegicus [18] was 3.1%.

Take `CCc1ccccc1N1CCNCC1`: the inhibition constant (Ki) turned out to be 17.1 nM in [9], 96 nM in [3] and 124 nM in test [13]. For the same compound, it took a dose of 6.8 mg/kg to reach the 50% effect level in the test with Rattus norvegicus [4] (ED50). The pKi on D(1A) dopamine receptor [6] was < 6.00; in test [10], 8.09; at D(2) dopamine receptor [7], 6.35; in [8], 7.64. The Loss in the test filed under Rattus norvegicus [11] was 2.5%.

Turning to `Clc1cncc(N2CCNCC2)n1` [MK-212], the Ki in [9] is 844 nM; in [3], 913 nM; in test [13], > 1000 nM. Moreover, in the test with Rattus norvegicus [4], the ED50 is 2.8 mg/kg. Also, the pKi on D(1A) dopamine receptor [6] is < 6.00; in [10], 6.75; at D(2) dopamine receptor [7] it was < 6.00; in [8] it was 6.69. In the test listed under Rattus norvegicus [18], the Loss is reported as 19%.

With `Cc1ccccc1N1CCNCC1`, the Ki was 62.4 nM in [9], 108 nM in test [3] and 558 nM in test [22]. The ED50 in the test on Rattus norvegicus [4] is > 20 mg/kg. The pKi at D(1A) dopamine receptor [6] is < 6.00; in [10] it was 7.35; on D(2) dopamine receptor [7] it was < 6.00; in test [8], 7.56.
